Results from different studies.
Lines come from different studies, so protocols differ.
Target: Cyclin-dependent kinase 9 (CDK9, Homo sapiens, UniProt P50750)

SMILES | assay | setting | remaining binding [%]
Nc1cnc(N2CCc3cc(S(=O)(=O)Nc4c(F)cc(Cl)cc4F)cc(N4CCCC4=O)c32)nc1 | cell-free assay, competition with immobilised ligand | 1 µM | 100
C=CC(=O)N1CCC(C(=O)NCC(=O)N2CCN(c3nc(-c4cnc(N)nc4C(F)F)nc(N4CCOCC4)n3)CC2)CC1 | binding, competition with immobilised ligand | 1 µM | 98
CCN1CCN(Cc2ccc(C(=O)Nc3ccc(C)c(Oc4ccc5c(c4)CC(=O)N5)c3)cc2C(F)(F)F)CC1 | binding, competition with immobilised ligand | 1 µM | 100
C[C@@H](c1cccc(C#N)c1)n1cc(Cl)cc(C(N)=O)c1=N | cell-free assay, competition with immobilised ligand | 1 µM | 91
O=C(Nc1c[nH]nc1C(=O)NC1CCNCC1)c1cc(F)cc(F)c1 | binding, competition with immobilised ligand | 1 µM | 72
CNC(=O)[C@@H]1CC[C@@H](n2c(-c3ccc4cnccc4c3)nc3ccc(C(=O)NCc4cccc(C(N)=O)c4)cc32)C1 | binding, competition with immobilised ligand | 1 µM | 100
CN(c1nccc(-c2cnn3ncccc23)n1)C1CC1 | binding | 1 µM | 100
FC(F)(F)Oc1cccc(-c2cnc3ccc(-c4ccncc4)nn23)c1 | cell-free assay, competition with immobilised ligand | 5 µM | 89
CO[C@H]1CC[C@H](CNc2ccc(S(=O)(=O)NC(=O)c3ccc(N4CCN(CC5=C(c6ccc(Cl)cc6)CC(C)(C)CC5)CC4)cc3Oc3cnc4[nH]ccc4c3)cc2[N+](=O)[O-])CC1 | cell-free assay, competition with immobilised ligand | 1 µM | 91
CN(C)c1ncc(F)c(-c2cnn3ncccc23)n1 | binding | 1 µM | 100
COc1ccc2c(O[C@@H]3C[C@H]4C(=O)N[C@]5(C(=O)O)CC5/C=C\CCCCC[C@H](NC(=O)OC5CCCC5)C(=O)N4C3)cc(-c3csc(NC(=O)C(C)C)n3)nc2c1C (stereo partly drawn) | cell-free assay, competition with immobilised ligand | 1 µM | 83
C[C@@H]1CN(c2ccc3ncc(-c4ccc5[nH]nc(C6CC6)c5c4)n3n2)C[C@H](C)O1 | binding, competition with immobilised ligand | 50 nM | 79
O=C(c1ccc(Nc2ncc(Cl)c(-c3ccc(Cl)s3)n2)cc1)N1CCC(N2CCCC2)CC1 | binding, competition with immobilised ligand | 1 µM | 68
COc1ccnn2ncc(-c3ccnc(N(C)C)n3)c12 | binding | 1 µM | 100
CS(=O)(=O)N1CCCC(NC(=O)[C@H](CCC2CCCCC2)NC(=O)c2ccc(CNc3ncnc4c3nnn4-c3ccccc3)cc2)C1 (stereo partly drawn) | cell-free assay, competition with immobilised ligand | 0.1 µM | 87
CN(C)c1nccc(-c2cnc3ncccn23)n1 | binding | 1 µM | 100
NS(=O)(=O)c1cc(NC(=O)C2(c3ccccc3Cl)CC2)ccc1Oc1cccc(Cl)c1 | cell-free assay, competition with immobilised ligand | 1 µM | 78
O=C(NCCCN1CCOCC1)c1ccc(Nc2nccc(-c3cc4ccccc4s3)n2)cc1 | binding, competition with immobilised ligand | 1 µM | 52
O=C(O)[C@H]1[C@H](Cn2nnc3ccccc3c2=O)CC[C@@H]1C(=O)c1ccc(OCCC2CCOCC2)cc1 | cell-free assay, competition with immobilised ligand | 1 µM | 72
c1cncc(-c2cccc(Nc3nccc(NC4CCCCC4)n3)c2)c1 | binding, competition with immobilised ligand | 10 µM | 63
C[C@@H](c1ccc(-n2cnc3c(N)ncnc32)cc1)N1CCc2nn(C)c(Cc3ccccc3)c2C1=O | binding, competition with immobilised ligand | 0.1 µM | 85
CC(C)(C)c1ccc(-c2nc(CBr)nn2-c2cccc(O)c2)cc1 | cell-free assay, competition with immobilised ligand | 10 µM | 91
Cc1cnn2ncc(-c3ccnc(N(C)C)n3)c2c1 | binding | 1 µM | 91
Cc1cnc(Nc2ccc(C(=O)N3CCC(N4CCCC4)CC3)cc2)nc1-c1cc2ccccc2s1 | binding, competition with immobilised ligand | 1 µM | 82
